From article PMC4838516 (ChemMedChem, 2016)
Read-outs that look alike come from different tables or passages of the source.

Experiments:
[1] = biological target: KSHV Pr (Human herpesvirus 8 type P, UniProt Q2HRB6); assay: Dose-response kinetic assay of KSHV Pr with fluorogenic P6R substrate; type: biochemical; settings: read-out: KSHV Pr IC50
Procedure, shortened: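 Manual kinetic dose-response assay on KSHV Pr with the P6R substrate Ac-Pro-Val-Tyr-tBG-Leu-Gln-Ala-(rhodamine110)-dPro, read in a plate reader at ex/em 485/530 nm. IC50 was taken from dose-response curves of enzymatic activity; reported values are means.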

[2] = biological target: HCMV Pr (Human cytomegalovirus, UniProt P16753); assay: Dose-response kinetic assay of HCMV Pr with ACC tetrapeptide substrate; type: biochemical; settings: read-out: HCMV Pr IC50; --- = No quantifiable inhibition
Sequence of HCMV Pr (P16753 1-256): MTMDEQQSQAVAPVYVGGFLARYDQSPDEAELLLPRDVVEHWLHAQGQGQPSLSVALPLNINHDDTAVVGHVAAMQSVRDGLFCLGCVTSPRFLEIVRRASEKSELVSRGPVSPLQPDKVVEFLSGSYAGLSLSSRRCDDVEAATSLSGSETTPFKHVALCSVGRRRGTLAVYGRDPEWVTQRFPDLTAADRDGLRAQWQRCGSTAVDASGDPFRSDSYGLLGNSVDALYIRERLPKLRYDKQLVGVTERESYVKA
Procedure, shortened: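 Manual kinetic fluorescence assay on HCMV Pr using the tetrapeptide Ac-tBG-tBG-Asn(NMe2)-Ala carrying an ACC fluorophore, with ex/em 380/460 nm. Activity was followed over a dilution series of test compound to determine the IC50.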

Sequence of KSHV Pr (Q2HRB6 1-230): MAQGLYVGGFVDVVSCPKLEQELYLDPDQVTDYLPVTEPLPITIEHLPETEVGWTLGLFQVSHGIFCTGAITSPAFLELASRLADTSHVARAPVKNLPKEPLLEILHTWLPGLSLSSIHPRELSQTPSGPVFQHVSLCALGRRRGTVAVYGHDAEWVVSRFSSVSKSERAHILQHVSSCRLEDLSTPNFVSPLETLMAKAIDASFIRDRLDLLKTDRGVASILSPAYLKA

## Nc1nc(-c2ccccc2)cs1 [Fragment 20]
[1]
  IC50: > 1000 µM
[1]; P6R rhodamine110 substrate
  IC50: > 500 µM
[2]
  IC50: > 500 µM
